In ChEMBL document CHEMBL3102735, “Enhancing the pharmacodynamic profile of a class of selective COX-2 inhibiting nitric oxide donors” (Bioorg Med Chem, 2014):
≈ marks a conversion by molar mass, not a printed value. Values belong to the compound of their own block, whether it stands above or below them. Calls of active or inactive are those of the source. No cut-off for these calls is given here.

Legend:
J774 = assay: Selectivity index, ratio of IC50 for COX-1 to IC50 for COX-2 in mouse J774 cells; type: cell-based
Procedure, shortened: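 J774 macrophages stimulated 24 h with E. coli LPS (10 µg/mL) to induce COX-2, with or without compound (0.01–10 µM); supernatant PGE2 by RIA. Triplicate wells, three experiments, percent inhibition versus control, IC50 by sigmoidal fit; selectivity as COX-1/COX-2 IC50 ratio.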

[1] = biological target: T1, Prostaglandin G/H synthase 1 (Mus musculus, UniProt P22437); assay: Inhibition of COX-1 in mouse J774 cells using arachidonic acid as substrate assessed as inhibition of prostaglandin E2 production preincubated for 15 mins followed by substrate addition measured after 30 mins by RIA; type: cell-based
T1 sequence (P22437 whole entry): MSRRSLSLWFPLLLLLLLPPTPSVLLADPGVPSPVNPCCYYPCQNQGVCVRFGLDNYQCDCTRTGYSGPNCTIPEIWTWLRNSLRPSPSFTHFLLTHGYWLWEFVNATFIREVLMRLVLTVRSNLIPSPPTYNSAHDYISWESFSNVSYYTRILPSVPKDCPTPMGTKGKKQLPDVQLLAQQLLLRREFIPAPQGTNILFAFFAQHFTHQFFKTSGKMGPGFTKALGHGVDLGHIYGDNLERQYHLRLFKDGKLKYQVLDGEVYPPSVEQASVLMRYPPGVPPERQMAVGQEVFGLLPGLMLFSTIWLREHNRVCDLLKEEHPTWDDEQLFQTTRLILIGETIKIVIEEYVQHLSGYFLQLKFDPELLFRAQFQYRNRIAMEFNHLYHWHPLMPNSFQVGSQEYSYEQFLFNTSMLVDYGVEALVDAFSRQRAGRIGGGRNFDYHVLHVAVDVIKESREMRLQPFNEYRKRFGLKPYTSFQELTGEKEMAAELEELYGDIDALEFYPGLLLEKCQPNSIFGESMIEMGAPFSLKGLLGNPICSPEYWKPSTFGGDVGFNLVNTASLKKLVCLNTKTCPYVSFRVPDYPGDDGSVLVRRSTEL
Procedure, shortened: (§1)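 J774 murine macrophages pretreated 15 min with compound (10 µM; lower concentrations 0.01–1 µM where needed), then incubated 30 min at 37 °C with 15 µM arachidonic acid; supernatant PGE2 measured by RIA. Triplicate wells, mean of three experiments of percent inhibition versus control; IC50 by sigmoidal fit.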

[2] = biological target: T2, Prostaglandin G/H synthase 2 (Mus musculus) (UniProt Q05769); assay: Inhibition of LPS-induced COX-2 in mouse J774 cells using arachidonic acid as substrate assessed as inhibition of prostaglandin E2 production at 10 uM preincubated for 15 mins followed by substrate addition measured after 30 mins by RIA; type: cell-based
T2 sequence (whole entry): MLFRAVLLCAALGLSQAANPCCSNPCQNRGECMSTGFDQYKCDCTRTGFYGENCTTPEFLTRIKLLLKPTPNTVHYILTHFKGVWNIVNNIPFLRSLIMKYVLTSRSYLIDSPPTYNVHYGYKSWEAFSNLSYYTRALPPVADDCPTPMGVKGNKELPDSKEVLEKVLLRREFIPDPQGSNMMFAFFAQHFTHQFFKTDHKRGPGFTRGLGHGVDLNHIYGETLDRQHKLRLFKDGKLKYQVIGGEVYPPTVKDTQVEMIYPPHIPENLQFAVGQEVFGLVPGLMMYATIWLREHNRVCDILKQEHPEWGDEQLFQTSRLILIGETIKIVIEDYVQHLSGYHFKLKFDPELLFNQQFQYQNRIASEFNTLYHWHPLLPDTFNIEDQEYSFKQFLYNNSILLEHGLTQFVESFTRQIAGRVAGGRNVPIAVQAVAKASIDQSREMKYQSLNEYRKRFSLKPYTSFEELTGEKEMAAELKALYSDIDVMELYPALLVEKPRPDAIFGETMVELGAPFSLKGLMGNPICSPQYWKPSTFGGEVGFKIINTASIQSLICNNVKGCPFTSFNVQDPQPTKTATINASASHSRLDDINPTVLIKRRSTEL

[3] = biological target: T3, Prostaglandin G/H synthase 1 (Mus musculus) (UniProt P22437); assay: Inhibition of COX-1 in mouse J774 cells using arachidonic acid as substrate assessed as inhibition of prostaglandin E2 production at 10 uM preincubated for 15 mins followed by substrate addition measured after 30 mins by RIA; type: cell-based; procedure, shortened: as §1
T3 sequence (whole entry): T1 sequence (P22437 whole entry)

[4] = Metabolic stability in Sprague-Dawley rat plasma assessed as compound remaining after 120 mins by LC-MS/MS analysis; type: ADME, cell-free; conditions: read-out: Stability
Procedure, shortened: (§2)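 Compound (12 µL of 1 mM DMSO solution into 588 µL medium) incubated in PBS pH 7.4, pepsin-free SGF pH 1.5, or EDTA rat plasma. Aliquots taken at 0, 30, 60, 120 min and quenched with ice-cold acetonitrile containing internal standard; parent remaining as percent.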

[5] = Metabolic stability in Sprague-Dawley rat plasma assessed as compound remaining after 60 mins by LC-MS/MS analysis; type: ADME, cell-free; conditions: read-out: Stability; procedure, shortened: as §2
[6] = Metabolic stability in Sprague-Dawley rat plasma assessed as compound remaining after 30 mins by LC-MS/MS analysis; type: ADME, cell-free; conditions: read-out: Stability; procedure, shortened: as §2
[7] = Stability of the compound in simulated gastric fluid assessed as compound remaining at pH 1.5 after 120 mins by LC-MS/MS analysis; type: physicochemical; conditions: read-out: Stability
Procedure, shortened: (§3)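 1 mM DMSO stock added to 0.01 M PBS (pH 7.4) or 0.05 M simulated gastric fluid without pepsin (pH 1.5 with HCl); incubated in hybridisation oven; aliquots at 0, 30, 60, 120 min quenched with ice-cold acetonitrile containing internal standard; parent remaining (%) measured.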

[8] = Stability of the compound in simulated gastric fluid assessed as compound remaining at pH 1.5 after 60 mins by LC-MS/MS analysis; type: physicochemical; conditions: read-out: Stability; procedure, shortened: as §3
[9] = Solubility of the compound in simulated gastric fluid at pH 1.5 after 90 mins by HPLC analysis; type: ADME
Procedure, shortened: (§4)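 DMSO stock (20 mM) diluted 2 µL into 198 µL PBS 0.01 M pH 7.4 or pepsin-free SGF 0.05 M pH 1.5, duplicate wells, shaken 90 min at 300 rpm. Filtrates analysed by HPLC with photodiode-array detection against seven-point standards (1–200 µM).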

[10] = Stability of the compound in phosphate buffer saline assessed as compound remaining at pH 7.4 after 30 mins by LC-MS/MS analysis; type: physicochemical; conditions: read-out: Stability; procedure, shortened: as §3
[11] = Stability of the compound in phosphate buffer saline assessed as compound remaining at pH 7.4 after 120 mins by LC-MS/MS analysis; type: physicochemical; conditions: read-out: Stability; procedure, shortened: as §2
[12] = Stability of the compound in simulated gastric fluid assessed as compound remaining at pH 1.5 after 30 mins by LC-MS/MS analysis; type: physicochemical; conditions: read-out: Stability; procedure, shortened: as §3
[13] = Stability of the compound in phosphate buffer saline assessed as compound remaining at pH 7.4 after 60 mins by LC-MS/MS analysis; type: physicochemical; conditions: read-out: Stability; procedure, shortened: as §3
[14] = Solubility of the compound in phosphate buffer saline at pH 7.4 after 90 mins by HPLC analysis; type: physicochemical; procedure, shortened: as §4
Mus musculus [15] = assay: Analgesic activity in po dosed Swiss albino mouse assessed as reduction of acetic acid-induced writhing measured every 10 mins after 5 mins of administration; type: functional, organism-based
Procedure, shortened: (§5)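 Male Swiss albino mice (23–25 g), compound given orally in CMC vehicle; writhing induced by 0.6% acetic acid (10 mL/kg) ip. Stretching movements counted for 10 min, starting 5 min after administration; percent reduction versus CMC-treated animals.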

Thoracic aorta [16] = assay: Ex vivo vasorelaxant activity in Wistar rat endothelium thoracic aortic ring assessed as reduction of KCl-induced contraction at 0.001 uM to 10 uM relative to control; type: functional
Procedure, shortened: (§6)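 Endothelium-denuded thoracic aortic rings from male Wistar rats (250–350 g) in oxygenated Tyrode-type buffer at 37 °C, isometric tension recording. Rings precontracted with 30 mM KCl, then 3-fold increasing compound concentrations (1 nM–10 µM) added, also with 1 µM ODQ preincubated. Emax as % of KCl tone; pIC50; mean ± SE of 6–10 experiments.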

Thoracic aorta [17] = assay: Ex vivo vasorelaxant activity in Wistar rat endothelium thoracic aortic ring assessed as reduction of KCl-induced contraction in presence of guanylate cyclase inhibitor ODQ; type: functional; procedure, shortened: as §6
Mus musculus [18] = assay: Analgesic activity in Swiss albino mouse assessed as reduction of acetic acid-induced writhing at 40 mg/kg, po measured every 10 mins after 5 mins of administration relative to control; type: functional; set-up: scale not given: the % may be the effect or the level left; procedure, shortened: as §5
[19] = biological target: T4, Prostaglandin G/H synthase 2 (Mus musculus, UniProt Q05769); assay: Inhibition of LPS-induced COX-2 in mouse J774 cells using arachidonic acid as substrate assessed as inhibition of prostaglandin E2 production preincubated for 15 mins followed by substrate addition measured after 30 mins by RIA; type: cell-based
T4 sequence (Q05769 whole entry): T2 sequence (whole entry)

Mus musculus [20] = assay: Analgesic activity in Swiss albino mouse assessed as reduction of acetic acid-induced writhing at 10 mg/kg, po measured every 10 mins after 5 mins of administration relative to control; type: functional; set-up: scale not given: the % may be the effect or the level left; procedure, shortened: as §5
Mus musculus [21] = assay: Analgesic activity in Swiss albino mouse assessed as reduction of acetic acid-induced writhing at 20 mg/kg, po measured every 10 mins after 5 mins of administration relative to control; type: functional; set-up: scale not given: the % may be the effect or the level left; procedure, shortened: as §5

SMILES: Cc1c(CC(=O)OCCO[N+](=O)[O-])cc(-c2ccc(S(C)(=O)=O)cc2)n1-c1cccc(F)c1
remaining at 2 h [4]: 0%
remaining at 1 h [5]: 0%
remaining at 0.5 h [6]: 0%
remaining at 2 h [7]: 42.8%
remaining at 1 h [8]: 65.7%
solubility at 1.5 h [9]: < 1 µM
remaining at 0.5 h [10]: 74.1%
remaining at 2 h [11]: 0.15%
remaining at 0.5 h [12]: 80.2%
remaining at 1 h [13]: 53.6%

SMILES: Cc1c(CC(=O)NC(CO[N+](=O)[O-])C(=O)O)cc(-c2ccc(S(C)(=O)=O)cc2)n1-c1ccc(F)cc1 (stereo unspecified)
solubility at 1.5 h [14]: 90.5 µM (≈ 47 µg/mL)
solubility at 1.5 h [9]: 112 µM (≈ 58.2 µg/mL)
Activity (Mus musculus [15]): Dose-dependent effect
Emax (Thoracic aorta [16]): 25%
Activity (Thoracic aorta [17]): inactive
Activity (Mus musculus [18]): 50%
Ratio IC50 (J774): > 32
IC50 [19]: 310 nM
IC50 [1]: > 10000 nM
inhibition [2]: 100%
inhibition [3]: 0%
Activity (Mus musculus [20]): 0%
Activity (Mus musculus [21]): 29%

SMILES: Cc1c(CC(=O)NC(CO[N+](=O)[O-])C(=O)O)cc(-c2ccc(S(C)(=O)=O)cc2)n1-c1cccc(F)c1 (racemic)
remaining at 2 h [4]: 28.6%
remaining at 1 h [5]: 57.1%
remaining at 0.5 h [6]: 71.4%
remaining at 2 h [7]: 87.5%
remaining at 1 h [8]: 93.8%
Activity (Mus musculus [15]): Dose-dependent effect
Emax (Thoracic aorta [16]): 18%
Activity (Thoracic aorta [17]): inactive
Activity (Mus musculus [18]): 50%
Ratio IC50 (J774): > 71
IC50 [19]: 140 nM
IC50 [1]: > 10000 nM
inhibition [2]: 100%
inhibition [3]: 0%
Activity (Mus musculus [20]): 12%
Activity (Mus musculus [21]): 47%
remaining at 0.5 h [10]: 75%
remaining at 2 h [11]: 37.5%
remaining at 0.5 h [12]: 100%
remaining at 1 h [13]: 50%

SMILES: Cc1c(CC(=O)NC(CCO[N+](=O)[O-])C(=O)O)cc(-c2ccc(S(C)(=O)=O)cc2)n1-c1cccc(F)c1 (racemic)
Activity (Mus musculus [15]): Dose-dependent effect
Emax (Thoracic aorta [16]): 25%
Activity (Thoracic aorta [17]): inactive
Activity (Mus musculus [18]): 23%
Ratio IC50 (J774): > 6
IC50 [1]: > 10000 nM
inhibition [2]: 43%
inhibition [3]: 27%
Activity (Mus musculus [21]): 10%

The next lines start with results.

IC50 [1]: > 10000 nM
inhibition [2]: 79%
inhibition [3]: 16%
SMILES: Cc1c(CC(=O)NC(CCO)C(=O)O)cc(-c2ccc(S(C)(=O)=O)cc2)n1-c1cccc(F)c1 (racemic)
Ratio IC50 (J774): > 10

IC50 [19]: 68 nM
IC50 [1]: > 10000 nM
inhibition [2]: 100%
inhibition [3]: 23%
SMILES: Cc1c(CC(=O)NC(CO)C(=O)O)cc(-c2ccc(S(C)(=O)=O)cc2)n1-c1cccc(F)c1 (racemic)
Ratio IC50 (J774): > 167
